The source of these data is ChEMBL document CHEMBL2434894, “Pyranoxanthones: Synthesis, growth inhibitory activity on human tumor cell lines and determination of their lipophilicity in two membrane models” (Eur J Med Chem, 2013).

Values after ≈ are worked out from the molar mass of the structure shown. Bounds are passed on as bounds.

A short description of data set [1]: Partition coefficient, log Kp of the compound in micelle-HEPES buffer at pH 7.4. Type of data set: physicochemical.
A short description of data set [2]: Partition coefficient, log Kp of the compound in liposome-HEPES buffer at pH 7.4. To be noted: artificial membrane. Type of data set: physicochemical.
For another data set, the system named is NCI-H460. Nature of the data set: Cytotoxicity against human NCI-H460 cells after 48 hrs by SRB assay. Type of data set: functional. To be noted: NCI-H460, 48 h. Summed up: (§1)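 Cells kept in RPMI-1640 with 5% heat-inactivated FBS at 37 °C and 5% CO2, used in exponential growth at >90% viability (Trypan blue). Seeded per well: MCF-7 and NCI-H460 5 × 10³, A375-C5 7.5 × 10³, HL-60 1 × 10⁴. After 24 h, serial dilutions (0–150, where possible) were given for 48 h; DMSO ≤0.25%. Plates were TCA-fixed (10% adherent, 16.7% HL-60), SRB-stained and read at 510 nm. GI50 taken from curves; mean ± SE, ≥3 experiments; doxorubicin as positive control.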
(In general: Sulforhodamine B stains cellular protein and so reports cell mass.)

Data set [3] can be described thus: Cytotoxicity against human A375-C5 cells after 48 hrs by SRB assay. Type of data set: functional. Particulars: A375-C5, 48 h. Summed up: as §1
For a further data set, the system named is MCF7. Nature of the data set: Cytotoxicity against human MCF7 cells after 48 hrs by SRB assay. In kind it is functional. To be noted: MCF7, 48 h. Summed up: as §1
The subject of the next data set is HL-60. Nature of the data set: Cytotoxicity against human HL60 cells after 48 hrs by SRB assay. In kind it is functional. To be noted: HL-60, 48 h. Summed up:
as §1

The next data set has as its system L1210. Nature of the data set: Cytotoxicity against mouse L1210 cells. Type of data set: functional, cell-based.
Data set [4] is described as follows: Cytotoxicity against human BC1 cells. Type of data set: functional, cell-based.
For a further data set, the system named is KB. Nature of the data set: Cytotoxicity against human KB cells. In kind it is functional, cell-based.
Another data set deals with NCI-H187. Nature of the data set: Cytotoxicity against human NCI-H187 cells. Type of data set: functional, cell-based.
The nature of data set [5]: Cytotoxicity against Drosophila melanogaster S2 cells. Type of data set: functional, cell-based.
In a further data set the test system is SGC-7901. Nature of the data set: Cytotoxicity against human SGC7901 cells. Type of data set: functional, cell-based.
Another data set has as its system HCT-116. Nature of the data set: Cytotoxicity against human HCT116 cells. Type of data set: functional, cell-based.
The test system of another data set is SMMC-7721. Nature of the data set: Cytotoxicity against human SMMC7721 cells. In kind it is functional, cell-based.

Take `CC1(C)CCc2c(cc(O)c3c(=O)c4ccccc4oc23)O1`: the “log Kp” value in data set [1] came to 4.27.
A word on the GI50: it is the concentration at which growth is held to half of that of the control. Low values mean more potent growth inhibition, high ones less potent growth inhibition. Consider `COc1c2c(cc3c(=O)c4ccccc4oc13)C=CC(C)(C)O2`, for which the “log Kp” value in data set [2] was 3.88; in [1] it was 3.83. Also, the GI50 (in the data set with NCI-H460; in data set [3]; in the data set with MCF7) was over 150 µM each time.
Regarding `CC1(C)C=Cc2ccc3c(=O)c4ccccc4oc3c2O1`, the “log Kp” value is 3.42 in [2] and 3.5 in data set [1]. Moreover, the 50% growth inhibitory concentration (GI50) came out at 32.9 µM with NCI-H460, 6.2 µM in [3], 3.2 µM in the data set on HL-60 and 13.3 µM in the data set on MCF7.
With `CC1(C)C=Cc2c(ccc3oc4ccccc4c(=O)c23)O1`, the “log Kp” value in data set [2] is listed as 4.14; in data set [1] it was 4.1. Moreover, the concentration for 50% growth inhibition (GI50) amounted to 44.5 µM in the data set on NCI-H460, 37.9 µM in data set [3], 36.7 µM with HL-60 and 50.9 µM in the data set on MCF7.
Consider `CC1(C)C=Cc2cc3oc4ccccc4c(=O)c3c(O)c2O1`, for which the results for the “log Kp” value in data set [2] and in [1] were 4.17 and 4.15, respectively. Moreover, the GI50 turned out to be 31.7 µM in the data set with NCI-H460, 29.6 µM in data set [3], 38.9 µM in the data set on HL-60 and 39.6 µM with MCF7.
In the case of `CC1(C)CCc2cc3oc4ccccc4c(=O)c3c(O)c2O1`, the “log Kp” value was 3.96 in data set [2] and 3.88 in [1]. Moreover, the GI50 in the data set with NCI-H460 was over 150 µM; in data set [3], over 150 µM; in the data set on HL-60, 26.1 µM; in the data set with MCF7, over 150 µM.
For `COc1c2c(cc3c(=O)c4ccccc4oc13)OC(C)(C)C=C2`, the “log Kp” value in data set [2] was 3.94; in [1], 4.07. For the same molecule, the concentration for 50% growth inhibition (GI50) with HL-60 worked out at 11.8 µM.
Regarding `COc1c2c(cc3c(=O)c4ccccc4oc13)OC(C)(C)CC2`, the “log Kp” value in data set [2] is listed as 3.92; in data set [1], 3.88. The concentration for 50% growth inhibition (GI50) with NCI-H460 worked out at 47.3 µM; in data set [3], 42.5 µM; in the data set with HL-60 it was 31.8 µM; in the data set with MCF7 it was 45.1 µM.
Turning to `CC1(C)C=Cc2c(cc3c(=O)c4ccccc4oc3c2O)O1`, the “log Kp” value in data set [2] is listed as 3.06; in data set [1] it was 3.29. Also, the 50% growth inhibitory concentration (GI50) in the data set with NCI-H460 was over 150 µM; in data set [3], over 150 µM; with HL-60, over 70 µM; in the data set on MCF7 it was 108 µM.
On to `COc1c2c(cc3oc4ccccc4c(=O)c13)C=CC(C)(C)O2`, for which the “log Kp” value is 3.54 in [2] and 3.76 in data set [1]. For the same molecule, the results for the GI50 (in the data set with NCI-H460; in data set [3]; in the data set with HL-60) were 42.9 µM, 47.4 µM and 9.6 µM, respectively.
With `COc1cc2c(c3oc4ccccc4c(=O)c13)OC(C)(C)C=C2`, the entries for the “log Kp” value in data set [2] and in data set [1] were 3.32 and 3.33, respectively. For the same molecule, the concentration for 50% growth inhibition (GI50) in data set [3] was determined as 69.5 µM; in the data set on HL-60, 9.6 µM.
On to `COc1c2c(cc3oc4ccccc4c(=O)c13)CCC(C)(C)O2`, for which the “log Kp” value in [2] was found to be 3.09; in [1], 3.58. For the same molecule, the concentration for 50% growth inhibition (GI50) with NCI-H460 is over 150 µM; in data set [3], over 150 µM; in the data set on HL-60, 37.6 µM.
In the case of `COc1cc2c(c3oc4ccccc4c(=O)c13)OC(C)(C)CC2`, the “log Kp” value is reported as 3.08 in data set [2] and 3.46 in [1]. In addition, the figures for the GI50 (in [3]; in the data set on HL-60; in the data set with MCF7) were over 100 µM, 30.9 µM and over 100 µM, respectively.
On to `CC1(C)C=Cc2cc(O)c3c(=O)c4ccccc4oc3c2O1`, for which, in [1], the “log Kp” value is given as 4.08. Besides, the concentration for 50% growth inhibition (GI50) in data set [3] is over 100 µM; in the data set on HL-60, 6.4 µM.
Turning to `CC1(C)CCc2cc(O)c3c(=O)c4ccccc4oc3c2O1`, the “log Kp” value in data set [1] came out at 4.28. Moreover, the GI50 (in the data set with NCI-H460; in data set [3]; with HL-60; in the data set with MCF7) was over 50 µM each time.
As to `CC1(C)C=Cc2c(cc3oc4ccccc4c(=O)c3c2O)O1`, the “log Kp” value in [1] is 4.06. Also, the GI50 with NCI-H460 and with MCF7 was over 150 µM throughout.
`CC1(C)C=Cc2c(cc(O)c3c(=O)c4ccccc4oc23)O1`: the “log Kp” value in data set [1] is on record as 4.02. Also, the GI50 in the data set on NCI-H460 and in the data set on MCF7 was over 150 µM in each case.
What is called IC50 is the concentration that inhibits the measured activity by half. High values mean weaker potency, low ones greater potency. In the data set on L1210, `COc1cc(OC)c2c(=O)c3c(O)c4c(c(OC)c3oc2c1OC)OC(C)(C)C=C4` had an IC50 of 3.51 µg/mL (≈ 8.47 µM).
Same read-out and setting: as for `COc1ccc2c(=O)c3c(OC)c4c(c(OC)c3oc2c1OC)OC(C)(C)C=C4`, the figure is 4.23 µg/mL (≈ 10.6 µM).
Regarding `CC(C)=CCc1c(O)cc2oc3cc(O)c4c(c3c(=O)c2c1O)CCC(C)(C)O4`, the IC50 in [4] worked out at 3.9 µg/mL (≈ 9.84 µM); in the data set on KB, 3.9 µg/mL; in the data set on NCI-H187, 3.9 µg/mL (≈ 9.84 µM).
For `CC1(C)CCc2cc3oc4cc(O)cc(O)c4c(=O)c3c(O)c2O1`, in [5], half-maximal inhibition (IC50) was put at 6.3 µg/mL (≈ 19.2 µM).
Regarding `CC1(C)CCc2c(cc3oc4ccccc4c(=O)c3c2O)O1`, the “log Kp” value in data set [1] was determined as 4.32.
Take `CC(C)=CCc1c2c(c3oc4cc(O)c(O)cc4c(=O)c3c1O)C=CC(C)(C)O2` [CUDRATRICUXANTHONE]: the half-maximal inhibitory concentration (IC50) in the data set on SGC-7901, in the data set with HCT-116 and in the data set on SMMC-7721 was 4.1 µM each time.
Turning to `COc1cccc2c1C(=O)c1c(O)c3c(c(O)c1C2=O)C[C@@](O)(C(=O)CO)C[C@@H]3O[C@H]1C[C@H](N)[C@H](O)[C@H](C)O1` [DOXORUBICIN], in the data set with HL-60, halving of growth (GI50) required 0.028 µM.
`COc1c(O)cc2c(=O)c3c(O)c4c(cc3oc2c1CC=C(C)C)OC(C)(C)C=C4` [MANGLEXANTHONE] returned an IC50 with KB of 1900 nM.
